SIAE inh: blocks human sialic acid acetylesterase; hit rate 0.69% among 370,000; inhibition, % at 9.66 µM; SIAE FP-Rh probe binding, fluorescence polarization;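 active means inhibition above a cutoff: mean of compounds within the control limits plus 3 SD of those, cut at about 17% in these data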;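 further: 0% = plate median of compound wells and 100% = probe without SIAE protein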
mABHD4 FP: inhibits mouse alpha/beta hydrolase domain 4. hit rate 0.54% among 370,000. Q8VD66. AID 720543. purified mABHD4, FP-Rh probe fluorescence polarization. inhibition, % at 8.92 µM;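 active means inhibition exceeding the mean over every tested compound plus 3 SD, cut at about 30% in these data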;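 further: 0% = plate median of compound wells and 100% = S159A mutant with DMSO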
Target sequence (Q8VD66 whole entry, looked up, the tested form may be a part): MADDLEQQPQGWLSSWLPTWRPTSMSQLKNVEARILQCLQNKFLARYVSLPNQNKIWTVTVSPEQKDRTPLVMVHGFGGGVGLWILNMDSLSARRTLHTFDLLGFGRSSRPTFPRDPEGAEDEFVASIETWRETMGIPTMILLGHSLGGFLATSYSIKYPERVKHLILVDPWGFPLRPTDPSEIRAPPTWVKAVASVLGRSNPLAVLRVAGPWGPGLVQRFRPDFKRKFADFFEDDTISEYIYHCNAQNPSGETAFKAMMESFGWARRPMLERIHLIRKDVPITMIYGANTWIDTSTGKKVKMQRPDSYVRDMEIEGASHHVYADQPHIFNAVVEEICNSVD
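Doses – 8.92 µM, single dose · Material – wild-type mouse ABHD4 protein · Replication – single well per compound (singlicate) · Measure – percent inhibition of probe binding, normalized to plate controls · Schedule – 45 min compound pre-incubation plus 60 min probe step, 25 °C · Detection – fluorescence polarization with parallel and perpendicular emission, 525/598 nm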
HTRA1 inh: blocks human HTRA1 serine peptidase | Q92743 | recombinant HTRA1, FP-rhodamine activity-based probe, fluorescence polarization | inhibition, % at 5.96 µM | hit rate 0.5% among 340,000 | AID 504803; in the data active means inhibition above about 36%;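 further: 0% = enzyme with DMSO and 100% = wells lacking enzyme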
DDE Tn6 FP inh: DD(E)-Tn6 binding inhibition, primary FP screen. P02675. Fibrin DD(E) TRITC-Tn6 fluorescence polarization displacement. inhibition, % at 8.3 µM. hit rate 0.21% among 370,000. AID 720509;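 active means inhibition above a per-campaign cutoff: mean of compounds within control limits plus 3 SD, cut at about 15% in these data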;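 further: 0% = median of all compound wells on the plate and 100% = blocking peptide control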
Tn7 DDE FP: DD(E)-Tn7 binding inhibition, primary FP screen; P02675; FP displacement of FITC-Tn7 peptide from fibrin DD(E); 0% = median of compound wells per plate; inhibition, % at 8.3 µM; hit rate 0.13% among 370,000; AID 720508;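 active means inhibition above the mean of compounds falling within the control limits plus 3 SD of them, cut at about 14% in these data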;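 further: 0% = plate median of compound wells and 100% = 10 µM Aha-Tn7 peptide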
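System: human fibrin DD(E); quantity: Fibrin-DD(E) at 2 µM final; also added: fluorescent Tn7 probe at 0.1 µM; compound dosing: single nominal test concentration of 8.3 µM per compound; schedule: 10 min preincubation, 3 h with tracer, room temperature; detection: fluorescence polarization of the labelled Tn7 tracer; repeats: one replicate per compound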
TCR CD3 inh: human TCR-CD3 binding inhibition; TAMRA-labeled TCR probe fluorescence, biochemical; inhibition, % at 9.4 µM; hit rate 0.37% among 360,000; AID 651800; in the data active means inhibition above about 19%;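 further: recombinant mutant TCR 2C K166C tagged with TAMRA read by polarization; 0% = receptor in buffer alone and 100% = receptor with positive control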
mABHD4 conf: ABHD4 (mouse) inhibition, FP confirmation | AID 720658 | purified mABHD4, FP-Rh probe fluorescence polarization | inhibition, % at 8.92 µM | hit rate 55% among 1,800 | shares compounds with mABHD4 FP;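 active means mean inhibition across replicates above the hit cutoff set in the primary screen, cut at about 30% in these data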;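 further: 0% = wild-type ABHD4 with DMSO and 100% = catalytically dead S159A mutant with DMSO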
The depositor's hits bear a star; / = no result shown. Compounds with a hit are over-represented: about 1.8% of the library has one in this group of screens.

SMILES | SIAE inh | mABHD4 FP | HTRA1 inh | DDE Tn6 FP inh | Tn7 DDE FP | TCR CD3 inh | mABHD4 conf
Nc1ccc2cc3[nH]c4cc(N)ccc4c3nc2c1 | 2.4 | 36.4* | 32.3 | -11.4 | -9.0 | 10.0 | 72.1*
CC(=O)N[C@@H]1C[C@@H]2O[C@H](CO)CC[C@@H]2O[C@@H]1CCc1ccc(C#CC2(O)CCCC2)cc1 | 3.8 | 4.0 | / | -11.1 | 0.0 | / | /
COc1ccc2ccccc2c1/C=N/Nc1cccc(C(=O)O)c1 | 14.9 | 37.4* | 5.7 | 0.4 | 3.0 | 13.6 | 32.5*
CC(=O)Nc1ccc(C(/C=C/c2ccccc2)Cc2ccccc2)cc1 (configuration not stated) | -10.1 | -32.5 | / | -1.0 | 3.6 | / | /
CCC(NC(=O)C1CCCN(c2ncccn2)C1)c1ccccc1 (configuration not stated) | -5.1 | -5.1 | / | 1.4 | 0.1 | / | /
Brc1ccc(-c2csc(N3CCNCC3)n2)cc1 | 2.0 | 60.8* | / | -1.9 | 7.4 | / | 75.3*
Cc1cc(N/N=C/c2cccc(F)c2)nc(NCc2ccccc2)n1 | -3.6 | 38.5* | -24.8 | -1.7 | -6.4 | 9.5 | 38.6*
N#C/C(=C\c1ccc(-c2cccc(Cl)c2)o1)C(=O)Nc1cccc2cccnc12 | -4.6 | 5.2 | -4.8 | 0.1 | 0.2 | -2.4 | /
COc1ccccc1N1C(=O)C2C(c3ccc(F)cc3)NN(C(=O)c3ccc(C)cc3)C2C1=O (configuration not stated) | 0.6 | 33.7* | 0.7 | -1.9 | -6.2 | -4.1 | 24.1
CNC(=O)COC(=O)c1ccc(NC(=O)CC#N)cc1 | 3.0 | -4.0 | 1.2 | -1.7 | 1.5 | 0.9 | /
O=C(NCc1ccc(Cl)cc1)C1CCCN1C(=O)Nc1ccc(F)cc1 (configuration not stated) | -6.2 | -7.8 | 2.1 | 6.5 | 1.5 | 0.7 | /
Cc1cc(N/N=C/c2cccc(Cl)c2)nc(NCc2ccccc2)n1 | 8.0 | 40.4* | -34.7 | -6.0 | 3.2 | -4.7 | 59.8*
COc1cc(/C=N/NC(=O)c2cccc(NC(=O)c3ccccc3C)c2)ccc1O | 7.3 | 7.2 | -8.6 | -8.0 | -4.5 | -2.0 | /
C1=CC2c3ccccc3NC(c3ccncc3)C2C1 (configuration not stated) | 10.3 | 50.1* | 32.6 | -1.1 | -2.0 | -4.0 | 63.6*
Cc1ccccc1NC(=O)Cc1nc(COC(=O)CCc2ccccc2)cs1 | -3.1 | 52.6* | -6.2 | 5.2 | -4.4 | 4.0 | 48.2*
C#CCNC(=O)C[C@@H]1C[C@@](CCC(=O)OCC)(C(=O)OCC)C2=CCCCN2C1=O | -1.6 | 1.0 | / | 5.1 | 2.8 | / | /
Cc1csc(=O)n1CC(=O)OCc1nnc(-c2ccc(Cl)cc2)o1 | 1.4 | 36.2* | 6.7 | -5.0 | -3.3 | -2.9 | 4.7
CC(/C=N/Nc1nc2ccccc2[nH]1)=C\c1ccccc1 | 11.1 | 42.4* | 13.2 | -4.4 | -0.3 | -3.2 | 44.1*
CN=CC1=C(O)c2ccccc2C1=O | 10.1 | -0.5 | 2.6 | 4.0 | 2.9 | -9.3 | /
COC1=C[C@H](C(=O)NCCOC(C)=O)[C@H](C)[C@@H](c2ccccc2)CC1=O | 8.1 | 2.2 | / | 2.7 | 3.6 | / | /
O=C(c1cc([N+](=O)[O-])ccc1Cl)N1CCN(c2ccc([N+](=O)[O-])cc2)CC1 | -1.1 | 39.9* | -5.2 | 3.0 | -2.8 | -1.5 | -3.4
CC(C)(C)c1ccc(S(=O)(=O)Nc2noc3ccccc23)cc1 | 4.9 | 30.0* | -0.9 | -4.9 | -1.4 | -0.1 | 15.9
Nc1sc2c(c1C(=O)NCCc1ccccc1)CCCC2 | 12.7 | 37.0* | / | 27.9* | -0.9 | 3.9 | 4.3
Cc1oc2cc([N+](=O)[O-])c(O)c([N+](=O)[O-])c2c1C(=O)c1ccc(Cl)cc1 | 4.0 | 5.0 | -0.3 | -0.8 | -1.4 | -0.9 | /
Cc1[nH]c2ccccc2c1N=Nc1cccc(C(=O)O)c1 | 3.6 | 14.6 | -2.7 | 1.8 | -6.4 | 5.1 | /
SMILES | SIAE inh | mABHD4 FP | HTRA1 inh | DDE Tn6 FP inh | Tn7 DDE FP | TCR CD3 inh | mABHD4 conf
Cc1ccc(-c2c(C#N)c(N)n(-c3ccccc3)c(=O)c2C#N)cc1 | 1.0 | -2.9 | 8.1 | 3.1 | -8.1 | 0.1 | /
COc1ccc(-n2nnnc2SCC(N)=O)cc1 | 0.2 | 1.5 | 9.2 | -5.3 | -6.9 | -2.2 | /
CC[C@H](CCCc1ccc(OC)cc1)CCC(=O)N(c1ccccc1)c1ccccc1 | -1.1 | -6.9 | / | -3.0 | 9.5 | / | /
CN(C)CCOC(=O)COc1ccc(Cl)cc1 | 3.7 | 62.3* | 7.8 | 1.3 | -0.9 | 5.0 | -4.3
O=c1[nH][nH]c2c([N+](=O)[O-])ccc(F)c12 | 0.0 | 36.3* | / | 2.7 | -10.8 | 13.3 | 33.7*
O=S1(=O)CC2c3ccccc3CN2CN1Cc1ccc(F)cc1 (configuration not stated) | -3.8 | -3.1 | / | -3.6 | -6.8 | / | /
Oc1ccc(NC(=S)Nc2ccccc2)cc1 | 7.6 | 42.4* | 5.4 | 1.7 | 10.8 | 8.3 | -7.1
O=C(NCc1ccccc1)C1Nc2ccc(OC(F)(F)F)cc2C2C=CCC12 (configuration not stated) | 9.7 | 12.1 | 16.7 | 4.6 | 3.2 | -2.7 | /
COc1cccc(C(=O)NCCn2ccc3ccccc32)c1 | 1.7 | -9.1 | 0.1 | -2.3 | 1.0 | -5.0 | /
CCc1cc(C(=O)N=Nc2c(O)[nH]c3ccc([N+](=O)[O-])cc23)c2ccccc2n1 | 1.7 | 40.4* | 6.6 | -7.2 | -3.1 | 7.7 | 41.4*
CCOc1ccc(OCC(=O)Nc2cc3c(cc2C(=O)O)OCCCO3)cc1 | 6.9 | -3.7 | 0.9 | 0.5 | 5.9 | 0.6 | /
CC(=O)N1CCc2cc(S(=O)(=O)NCCC(=O)NCCc3ccccc3)ccc21 | 3.4 | 3.1 | -0.2 | 8.0 | -3.2 | -1.2 | /
COc1ccc(CCNc2ncnc3cc(OC)c(OC)cc23)cc1OC | -6.2 | -2.2 | -1.1 | 2.2 | 8.3 | -7.5 | /
CC(=O)Nc1nnc(COc2ccc(Cl)cc2)s1 | 1.5 | 0.1 | -1.4 | -1.5 | -8.1 | 0.1 | /
CC(CSc1nc2ccccc2s1)Cn1c(N2CCCC2)nc2c1c(=O)[nH]c(=O)n2C (configuration not stated) | 4.0 | 39.1* | -12.2 | -3.8 | -3.6 | -1.3 | 42.1*
